This note sets out measurements from ChEMBL document CHEMBL1133019, “Synthesis, spectroscopy, and cytotoxicity of glycosylated acetogenin derivatives as promising molecules for cancer therapy” (J Med Chem, 2000).

Where “and” joins values, the source holds several entries; their conditions need not be identical. Identical values can stand only once.

Experiment [1] in a line: Cytotoxic activity against human epidermoid carcinoma cells (KB). The class given is functional. An outline of the steps:
(§1)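 Adherent monolayers seeded 24 h before treatment; 3-fold serial dilutions added; 72 h at 37 °C, humidified 5% CO2. Cells formol-fixed, methylene blue stained, washed, dye released with 0.1 M HCl, absorbance at 620 nm. Proliferation as % of acetogenin-free control; EC50 (50% growth inhibition) read from dose-response curves.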

The test system of experiment [2] is L1210. Briefly: Cell Cycle inhibition against mouse lymphocytic leukemia cells (L1210) at 10 uM. It counts as functional. The method in brief: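 L1210 cells cultured 24 h with compound, alongside a compound-free control flask; BrdU added after 15 min. Cells ethanol-permeabilized, stained with rat anti-BrdU then FITC goat secondary, counterstained with propidium iodide, analysed by flow cytometry. Percentage of cells in each cell-cycle phase calculated from histograms.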

For experiment [3], the system named is L1210. The experiment in a line: Cytotoxic activity against mouse lymphocytic leukemia cells (L1210). It counts as functional, cell-based. The method in brief:
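L1210 in RPMI 1640 with 10% FBS, 2 mM L-glutamine, penicillin/streptomycin; doubling time about 13 h. Exponentially growing cells (1 × 10^4/well) exposed 72 h at 37 °C to drug dilutions prepared from DMSO solutions in medium. Coulter counter cell counts, triplicates, as % of triplicate controls; IC50 from residual cells vs concentration on semilog scale.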

The test system of the next experiment is Vero. The experiment in a line: Cytotoxic activity against african green monkey (Cercopithecus aethiops) kidney epithelial cells (VERO). The class given is functional, cell-based. The following applies: Chlorocebus sabaeus. An outline of the steps:
as §1

One may read the EC50 as the concentration at which the effect is half-maximal. In general, inhibition refers to the share of the control response that was lost under treatment. On to `CCCCCC[C@H](O)CCC[C@H](OC[C@H]1O[C@@H](O)[C@H](O)[C@@H](O)[C@@H]1O)[C@H]1CC[C@H]([C@H]2CC[C@H]([C@H](O)CCCCCCCCCCCCC3C[C@H](C)OC3=O)O2)O1` (some centres not stated), for which the EC50 was 0.009 µM in experiment [1]; 0.01 µM and 0.08 µM in the experiment with L1210 [3] (l1210). The inhibition at 10 µM in the experiment with L1210 [2] came to 54%.

Take `CCCCCC[C@@H](CCC[C@H](OC(C)=O)[C@H]1CC[C@H]([C@H]2CC[C@H]([C@@H](CCCCCCCCCCCCC3=C[C@H](C)OC3=O)OC(C)=O)O2)O1)OC[C@H]1O[C@@H](OC(C)=O)[C@H](OC(C)=O)[C@@H](OC(C)=O)[C@@H]1OC(C)=O`: the EC50 in experiment [1] was 0.00096 µM; with L1210 [3] (Mus musculus, L1210), 0.3 µM; with Vero, 0.02 µM.

As for `CCCCCC[C@H](O)CCC[C@H](OC[C@H]1O[C@@H](O)[C@H](O)[C@@H](O)[C@@H]1O)[C@H]1CC[C@H]([C@H]2CC[C@H]([C@@H](CCCCCCCCCCCCC3=C[C@H](C)OC3=O)OC[C@H]3O[C@@H](O)[C@H](O)[C@@H](O)[C@@H]3O)O2)O1`, the EC50 came to 1.05 µM in experiment [1]; 10 µM in the experiment with L1210 [3] (Mus musculus, L1210); 1.05 µM in the experiment with Vero.

In turn, `CCCCCC[C@H](O)CCC[C@H](OC[C@H]1O[C@@H](OCc2ccccc2)[C@H](OCc2ccccc2)[C@@H](OCc2ccccc2)[C@@H]1OCc1ccccc1)[C@H]1CC[C@H]([C@H]2CC[C@H]([C@H](O)CCCCCCCCCCCCC3=C[C@H](C)OC3=O)O2)O1` gave an EC50 in the experiment on L1210 [3] (Mus musculus, L1210) of 0.05 µM.

For `CCCCCC[C@@H](CCC[C@H](OC(C)=O)[C@H]1CC[C@H]([C@H]2CC[C@H]([C@@H](CCCCCCCCCCCCC3=C[C@H](C)OC3=O)OC(C)=O)O2)O1)OC[C@H]1O[C@@H](O)[C@H](O)[C@@H](O)[C@@H]1O`, the EC50 in experiment [1] came to 0.011 µM; in the experiment on L1210 [3] (Mus musculus, L1210), 0.017 µM; in the experiment on Vero it was 0.34 µM.

In the case of `CCCCCC[C@H](O)CCC[C@H](O)[C@H]1CC[C@H]([C@H]2CC[C@H]([C@@H](CCCCCCCCCCCCC3=C[C@H](C)OC3=O)OC[C@H]3O[C@H](OCc4ccccc4)[C@H](OCc4ccccc4)[C@@H](OCc4ccccc4)[C@@H]3OCc3ccccc3)O2)O1`, the inhibition at 10 µM in the experiment with L1210 [2] is 65%.

`CCCCCC[C@H](O)CCC[C@H](O)[C@H]1CC[C@H]([C@H]2CC[C@H]([C@H](O)CCCCCCCCCCCCC3C[C@H](C)OC3=O)O2)O1` (some centres not stated): the EC50 was 0.00024 µM in experiment [1]; under 0.00025 µM with L1210 [3] (Mus musculus, L1210); 0.016 µM in the experiment on Vero.

As for `CCCCCC[C@H](O)CCC[C@H](O)[C@H]1CC[C@H]([C@H]2CC[C@H]([C@H](O)CCCCCCCCCCCCC3=C[C@H](C)OC3=O)O2)O1` [SQUAMOCIN], the EC50 in experiment [1] was 0.00024 µM; in the experiment with L1210 [3] (Mus musculus, L1210) it was under 0.00025 µM; with Vero it was 0.016 µM.

Turning to `CC[C@]1(O)C[C@@H]2CN(CCc3c([nH]c4ccccc34)[C@@](C(=O)OC)(c3cc4c(cc3OC)N(C)[C@H]3[C@@](O)(C(=O)OC)[C@H](OC(C)=O)[C@]5(CC)C=CCN6CC[C@]43[C@@H]65)C2)C1` [VINBLASTINE], the EC50 in experiment [1] was 0.0012 µM; in the experiment with Vero, under 3.7 µM.
